Experimental data: ChEMBL document CHEMBL3112482, “Nonclassical antifolates, part 5. Benzodiazepine analogs as a new class of DHFR inhibitors: synthesis, antitumor testing and molecular modeling study” (Eur J Med Chem, 2014)

What was measured:
K562 = test: Growth inhibition of human K562 cells at 10 uM after 48 hrs; type: functional; conditions: K562, 48 h, read-out: GI
Method in brief: (§1)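 Single-dose primary screen in the NCI 60 human tumour cell line panel, run at the NCI facility. The panel covers nine subpanels: leukaemia, non-small cell lung, colon, CNS, melanoma, ovarian, renal, prostate and breast. Read-out was percent growth of treated cells, shown as a mean graph and reported as percent growth inhibition.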

NCI-H23 = test: Growth inhibition of human NCI-H23 cells at 10 uM after 48 hrs; type: functional; conditions: NCI-H23, 48 h, read-out: GI; method in brief: as §1
A498 = test: Growth inhibition of human A498 cells at 10 uM after 48 hrs; type: functional; conditions: A498, 48 h, read-out: GI; method in brief: as §1
SF-268 = test: Growth inhibition of human SF268 cells at 10 uM after 48 hrs; type: functional; conditions: SF-268, 48 h, read-out: GI
Method in brief: (§2)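 NCI 60-cell-line disease-oriented human tumor panel, single-dose primary screen at 10 µM. Data given as mean-graph percent growth of treated cells, reported as percent growth inhibition (GI %).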

PC-3 = test: Growth inhibition of human PC3 cells at 10 uM after 48 hrs; type: functional; conditions: PC-3, 48 h, read-out: GI; method in brief: as §1
SK-MEL-5 = test: Growth inhibition of human SK-MEL-5 cells at 10 uM after 48 hrs; type: functional; conditions: SK-MEL-5, 48 h, read-out: GI; method in brief: as §2
OVCAR-3 = test: Growth inhibition of human OVCAR3 cells at 10 uM after 48 hrs; type: functional; conditions: OVCAR-3, 48 h, read-out: GI; method in brief: as §1
A549 = test: Growth inhibition of human A549 cells at 10 uM after 48 hrs; type: functional; conditions: A549, 48 h, read-out: GI; method in brief: as §1
[1] = Growth inhibition of human HOP92 cells at 10 uM after 48 hrs; type: functional; conditions: HOP-92, 48 h, read-out: GI; method in brief: as §1
[2] = Growth inhibition of human UACC257 cells at 10 uM after 48 hrs; type: functional; conditions: UACC-257, 48 h, read-out: GI; method in brief: as §2
SNB-75 = test: Growth inhibition of human SNB75 cells at 10 uM after 48 hrs; type: functional; conditions: SNB-75, 48 h, read-out: GI; method in brief: as §2
MCF7 = test: Growth inhibition of human MCF7 cells at 10 uM after 48 hrs; type: functional; conditions: MCF7, 48 h, read-out: GI; method in brief: as §1
[3] = Growth inhibition of human Hs 578T cells at 10 uM after 48 hrs; type: functional; conditions: read-out: GI; method in brief: as §1
NCI-H322M = test: Growth inhibition of human NCI-H322M cells at 10 uM after 48 hrs; type: functional; conditions: read-out: GI; method in brief: as §1
SR = test: Growth inhibition of human SR cells at 10 uM after 48 hrs; type: functional; conditions: read-out: GI; method in brief: as §2
IGROV-1 = test: Growth inhibition of human IGROV1 cells at 10 uM after 48 hrs; type: functional; conditions: IGROV-1, 48 h, read-out: GI; method in brief: as §1
TK-10 = test: Growth inhibition of human TK10 cells at 10 uM after 48 hrs; type: functional; conditions: TK-10, 48 h, read-out: GI; method in brief: as §2
[4] = Growth inhibition of human OVCAR4 cells at 10 uM after 48 hrs; type: functional; conditions: OVCAR-4, 48 h, read-out: GI; method in brief: as §1
[5] = Growth inhibition of human NCI-ADR-RES cells at 10 uM after 48 hrs; type: functional; conditions: read-out: GI; method in brief: as §1
T47D = test: Growth inhibition of human T47D cells at 10 uM after 48 hrs; type: functional; conditions: read-out: GI; method in brief: as §2
[6] = Growth inhibition of human SF539 cells at 10 uM after 48 hrs; type: functional; conditions: SF-539, 48 h, read-out: GI; method in brief: as §2
Dihydrofolate reductase = target: T1, Dihydrofolate reductase (Bos taurus, UniProt P00376); test: Inhibition of bovine liver DHFR measured for every 1 min of 10 mins
T1 sequence (P00376 whole entry): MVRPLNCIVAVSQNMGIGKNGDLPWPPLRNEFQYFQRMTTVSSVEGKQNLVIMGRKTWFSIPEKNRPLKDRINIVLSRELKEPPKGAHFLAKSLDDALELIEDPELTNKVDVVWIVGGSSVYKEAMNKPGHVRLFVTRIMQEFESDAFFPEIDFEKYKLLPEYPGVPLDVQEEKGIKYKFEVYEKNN

UACC-62 = test: Growth inhibition of human UACC62 cells at 10 uM after 48 hrs; type: functional; conditions: UACC-62, 48 h, read-out: GI; method in brief: as §2
SK-OV-3 = test: Growth inhibition of human SKOV3 cells at 10 uM after 48 hrs; type: functional; conditions: SK-OV-3, 48 h, read-out: GI; method in brief: as §2
[7] = Cytotoxicity against human breast cancer cells at 10 uM after 48 hrs; type: functional; conditions: Cancer cell lines; method in brief: as §1
SK-MEL-28 = test: Growth inhibition of human SK-MEL-28 cells at 10 uM after 48 hrs; type: functional; conditions: SK-MEL-28, 48 h, read-out: GI; method in brief: as §2
[8] = Growth inhibition of human UO31 cells at 10 uM after 48 hrs; type: functional; conditions: UO-31, 48 h, read-out: GI; method in brief: as §2
MDA-MB-231 = test: Growth inhibition of human MDA-MB-231 cells at 10 uM after 48 hrs; type: functional; conditions: MDA-MB-231, 48 h, read-out: GI; method in brief: as §1
[9] = Growth inhibition of human OVCAR5 cells at 10 uM after 48 hrs; type: functional; conditions: OVCAR-5, 48 h, read-out: GI; method in brief: as §1
[10] = Growth inhibition of human EKVX cells at 10 uM after 48 hrs; type: functional; conditions: read-out: GI; method in brief: as §1
HCT-15 = test: Growth inhibition of human HCT15 cells at 10 uM after 48 hrs; type: functional; conditions: HCT-15, 48 h, read-out: GI; method in brief: as §1
[11] = Cytotoxicity against human renal cancer cells at 10 uM after 48 hrs; type: functional; conditions: Cancer cell lines
[12] = Growth inhibition of human HCC2998 cells at 10 uM after 48 hrs; type: functional; conditions: HCC 2998, 48 h, read-out: GI; method in brief: as §1
SNB-19 = test: Growth inhibition of human SNB19 cells at 10 uM after 48 hrs; type: functional; conditions: SNB-19, 48 h, read-out: GI; method in brief: as §2
MOLT-4 = test: Growth inhibition of human MOLT4 cells at 10 uM after 48 hrs; type: functional; conditions: MOLT-4, 48 h, read-out: GI; method in brief: as §1
SW-620 = test: Growth inhibition of human SW620 cells at 10 uM after 48 hrs; type: functional; conditions: SW-620, 48 h, read-out: GI; method in brief: as §2
M14 = test: Growth inhibition of human M14 cells at 10 uM after 48 hrs; type: functional; conditions: M14, 48 h, read-out: GI; method in brief: as §1
NCI-H460 = test: Growth inhibition of human NCI-H460 cells at 10 uM after 48 hrs; type: functional; conditions: NCI-H460, 48 h, read-out: GI; method in brief: as §1
HL-60(TB) = test: Growth inhibition of human HL-60(TB) cells at 10 uM after 48 hrs; type: functional; conditions: HL-60, 48 h, read-out: GI
Method in brief: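 NCI 60-cell-line human tumour panel covering nine subpanels (leukaemia, non-small cell lung, colon, CNS, melanoma, ovarian, renal, prostate, breast), run at the NCI facility. Primary screen tested a single dose of each compound. Read-out was percent growth of treated cells versus untreated cells, reported from the mean graph as percentage growth inhibition.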

| Compound | inhibition of growth at 10 µM (K562) [%] | inhibition of growth at 10 µM (NCI-H23) [%] | inhibition of growth at 10 µM (A498) [%] | inhibition of growth at 10 µM (SF-268) [%] | inhibition of growth at 10 µM (PC-3) [%] | inhibition of growth at 10 µM (SK-MEL-5) [%] | inhibition of growth at 10 µM (OVCAR-3) [%] | inhibition of growth at 10 µM (A549) [%] | inhibition of growth at 10 µM [1] [%] | inhibition of growth at 10 µM [2] [%] | inhibition of growth at 10 µM (SNB-75) [%] | inhibition of growth at 10 µM (MCF7) [%] | inhibition of growth at 10 µM [3] [%] | inhibition of growth at 10 µM (NCI-H322M) [%] | inhibition of growth at 10 µM (SR) [%] | inhibition of growth at 10 µM (IGROV-1) [%] | inhibition of growth at 10 µM (TK-10) [%] | inhibition of growth at 10 µM [4] [%] | inhibition of growth at 10 µM [5] [%] | inhibition of growth at 10 µM (T47D) [%] | other results |
| --- | --- | --- | --- | --- | --- | --- | --- | --- | --- | --- | --- | --- | --- | --- | --- | --- | --- | --- | --- | --- | --- |
| COc1cc(/C=C2\CCCc3c2nc(C)nc3-c2cc(OC)c(OC)c(OC)c2)cc(OC)c1OC | 88.9 | 66.1 | 83.7 | 78.8 | 57.4 | 80.9 | 72 | 83.8 | < 30 | 56.2 | 78.1 | 77 | 51.4 | 58.9 | < 30 | 69.3 | 55.5 | 57.8 | 85.6 | < 30 | inhibition of growth at 10 µM [6]: 86.5%; IC50 (Dihydrofolate reductase): 0.5 µM; inhibition of growth at 10 µM (UACC-62): 91%; inhibition of growth at 10 µM (SK-OV-3): 56.1%; GI50 [7]: 2.6 µM; LC50 (concentration killing 50% of cells) [7]: > 100 µM; TGI [7]: 80.8 µM; inhibition of growth at 10 µM (SK-MEL-28): 68.1%; inhibition of growth at 10 µM [8]: 48.9%; inhibition of growth at 10 µM (MDA-MB-231): 86.9%; inhibition of growth at 10 µM [9]: 89.2%; inhibition of growth at 10 µM [10]: < 30%; inhibition of growth at 10 µM (HCT-15): 95.8%; CC50 [11]: > 100 µM; GI50 [11]: 2.2 µM; TGI [11]: 42 µM; inhibition of growth at 10 µM [12]: 88.1%; inhibition of growth at 10 µM (SNB-19): 38.8% |
| Cc1nc2c(c(-c3ccc(Cl)cc3)n1)CCC/C2=C\c1ccc(Cl)cc1 | < 30 | < 30 | < 30 | < 30 | < 30 | < 30 | < 30 | < 30 | < 30 | < 30 | < 30 | 68.7 | < 30 | < 30 | < 30 | < 30 | < 30 | < 30 | < 30 | < 30 | inhibition of growth at 10 µM (MOLT-4): < 30%; inhibition of growth at 10 µM (SW-620): < 30%; inhibition of growth at 10 µM [6]: < 30%; inhibition of growth at 10 µM (M14): 34.7%; inhibition of growth at 10 µM (NCI-H460): < 30%; inhibition of growth at 10 µM (UACC-62): < 30%; inhibition of growth at 10 µM (SK-OV-3): < 30%; inhibition of growth at 10 µM (SK-MEL-28): < 30%; inhibition of growth at 10 µM [8]: < 30%; inhibition of growth at 10 µM (MDA-MB-231): < 30%; inhibition of growth at 10 µM [9]: < 30%; inhibition of growth at 10 µM [10]: < 30%; inhibition of growth at 10 µM (HL-60(TB)): < 30%; inhibition of growth at 10 µM (HCT-15): < 30%; inhibition of growth at 10 µM [12]: 58.5%; inhibition of growth at 10 µM (SNB-19): < 30% |
